Values belong to the molecule of their own block, whether it stands above or below them. Calls of active or inactive are those of the source. The calls are words filed in the database; no cut-off is given here.
Assays:
[1] = target: Histamine H3 receptor (Homo sapiens, UniProt Q9Y5N1); assay: Displacement of N-[3H]methylhistamine from human histamine H3 receptor expressed in human SK-N-MC cells after 45 mins; type: cell-based
[2] = Metabolic stability in Sprague-Dawley rat liver microsomes assessed as compound remaining at 1 uM after 15 mins; type: ADME; conditions: read-out: Stability
Summary of the method: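 Rat liver microsomes incubated with compound for 15 min. Stability expressed as percent of parent remaining.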

[3] = Metabolic stability in human liver microsomes assessed as compound remaining at 1 uM after 15 mins; type: ADME; conditions: read-out: Stability
Summary of the method: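 Compound incubated with human liver microsomes for 15 min. Read-out is percent parent remaining.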

[4] = Clearance in Sprague-Dawley rat; type: ADME, organism-based; conditions: in vivo
[5] = Volume of distribution at steady state in Sprague-Dawley rat; type: ADME, organism-based; conditions: in vivo, read-out: Vdss
[6] = Half life in Sprague-Dawley rat at 1 mg/kg, iv; type: ADME, organism-based; conditions: in vivo
[7] = Oral bioavailability in Sprague-Dawley rat at 10 mg/kg; type: ADME, organism-based; conditions: in vivo
[8] = Drug uptake in Sprague-Dawley rat brain at 3 mg/kg, po measured at 1 hr; type: ADME, organism-based; conditions: read-out: Drug uptake
Summary of the method: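 Rats dosed orally at 3 mg/kg. Brain drug concentration (μM) measured at 1 h post-dose.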

[9] = tested on: Rattus norvegicus; assay: Ex vivo histamine H3 receptor occupancy in Sprague-Dawley rat striatum at 3 mg/kg, po measured at 1 hr by autoradiographic analysis; type: functional
Summary of the method: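 After a 3 mg/kg oral dose in rats, ex vivo H3 receptor occupancy was determined by autoradiography at 1 h. Values are mean ± SD.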

[10] = target: Voltage-gated inwardly rectifying potassium channel KCNH2 (Homo sapiens, UniProt Q12809); assay: Displacement of [3H]-astemizole from human ERG expressed in HEK293 cells after 60 mins by scintillation counting analysis; type: cell-based
[11] = Apparent permeability across apical to basolateral side in human Caco2 cells at 10 uM after 60 mins by LC/MS/MS analysis; type: ADME, cell-based; conditions: Caco-2
Summary of the method: (§1)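 Caco-2 monolayer permeability measured in both directions, apical-to-basolateral and basolateral-to-apical. Reported as P_app (×10−⁶ cm/s), given as A−B/B−A pairs.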

[12] = Apparent permeability across basolateral to apical side in human Caco2 cells at 10 uM […] by LC/MS/MS analysis; type: ADME, cell-based; conditions: Caco-2; summary of the method: as §1
[13] = Plasma protein binding in human; type: ADME, cell-free; conditions: read-out: PPB (converted)
[14] = target: T1, Cytochrome P450 1A2 (Homo sapiens, UniProt P05177); assay: Inhibition of CYP1A2 (unknown origin); type: ADME
T1 sequence (P05177 whole entry): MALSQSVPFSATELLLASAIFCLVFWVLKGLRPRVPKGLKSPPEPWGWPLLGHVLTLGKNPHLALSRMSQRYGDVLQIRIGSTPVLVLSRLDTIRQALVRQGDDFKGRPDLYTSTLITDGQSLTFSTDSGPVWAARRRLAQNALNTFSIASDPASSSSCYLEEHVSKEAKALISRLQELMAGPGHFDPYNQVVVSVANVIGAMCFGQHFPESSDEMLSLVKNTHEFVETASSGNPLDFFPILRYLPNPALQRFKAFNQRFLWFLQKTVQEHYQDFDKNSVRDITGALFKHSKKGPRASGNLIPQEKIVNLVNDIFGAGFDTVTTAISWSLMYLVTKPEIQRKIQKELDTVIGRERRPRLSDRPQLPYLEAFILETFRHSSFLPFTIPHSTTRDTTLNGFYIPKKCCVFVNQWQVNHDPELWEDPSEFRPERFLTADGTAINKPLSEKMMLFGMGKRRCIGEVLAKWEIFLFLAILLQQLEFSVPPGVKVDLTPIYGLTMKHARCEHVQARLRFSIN
Summary of the method: (§2)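 CYP1A2, 2C9, 2C19, 2D6 and 3A4 inhibition measured and reported as IC₅₀ (μM).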

[15] = target: Cytochrome P450 2C9 (Homo sapiens, UniProt P11712); assay: Inhibition of CYP2C9 (unknown origin); type: ADME; summary of the method: as §2
[16] = target: Cytochrome P450 2C19 (Homo sapiens, UniProt P33261); assay: Inhibition of CYP2C19 (unknown origin); type: ADME; summary of the method: as §2
[17] = target: Cytochrome P450 2D6 (Homo sapiens, UniProt P10635); assay: Inhibition of CYP2D6 (unknown origin); type: ADME; summary of the method: as §2
[18] = target: Cytochrome P450 3A4 (Homo sapiens, UniProt P08684); assay: Inhibition of CYP3A4 (unknown origin); type: ADME; summary of the method: as §2
[19] = tested on: Rattus norvegicus; assay: Wake-promoting activity in Sprague-Dawley rat assessed as increase in time spent awake at 10 mg/kg, sc administered during light sleep phase measured over first 6 hrs post-treatment; type: functional
Summary of the method: (§3)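 Rats treated during the light sleep phase. Time awake, NREM and REM sleep duration scored over the first 6 h post-treatment.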

[20] = tested on: Rattus norvegicus; assay: Wake-promoting activity in Sprague-Dawley rat assessed as decrease in non-rapid eye movement sleep duration at 10 mg/kg, sc administered during light sleep phase measured over first 6 hrs post-treatment; type: functional, organism-based; summary of the method: as §3
[21] = tested on: Rattus norvegicus; assay: Toxicity in Sprague-Dawley rat assessed as effect on rapid eye movement sleep at 10 mg/kg, sc administered during light sleep phase measured over first 6 hrs post-treatment; type: organism-based; conditions: in vivo
[22] = tested on: Rattus norvegicus; assay: Toxicity in Sprague-Dawley rat assessed as increase in locomotor activity at 10 mg/kg, sc; type: organism-based; conditions: in vivo
[23] = tested on: Rattus norvegicus; assay: Toxicity in rat assessed as induction of mild and sporadic salivation at 250 mg/kg, po administered up to 28 days; type: organism-based; conditions: in vivo, 672 h
Summary of the method: (§4)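 Rats dosed orally at up to 250 mg/kg daily for up to 28 days. Monitored for clinical signs (salivation, activity), body weight, food consumption and clinical pathology; NOAEL derived.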

[24] = tested on: Rattus norvegicus; assay: Toxicity in rat assessed as decrease in locomotor activity at 250 mg/kg, po administered up to 28 days; type: organism-based; conditions: in vivo, 672 h; summary of the method: as §4
[25] = tested on: Rattus norvegicus; assay: Toxicity in rat assessed as decrease in body weight at 250 mg/kg, po administered up to 28 days; type: organism-based; conditions: in vivo, 672 h; summary of the method: as §4
[26] = tested on: Rattus norvegicus; assay: Toxicity in rat assessed as clinical pathology alteration at 250 mg/kg, po administered up to 28 days; type: organism-based; conditions: in vivo, 672 h; summary of the method: as §4
[27] = Toxicity in po dosed rat administered up to 28 days; type: organism-based; conditions: in vivo; summary of the method: as §4
[28] = tested on: Rattus norvegicus; assay: Toxicity in rat assessed as decrease in food consumption at 250 mg/kg, po administered up to 28 days; type: organism-based; conditions: in vivo, 672 h; summary of the method: as §4
[29] = species on record: Mus musculus; assay: Toxicity in mouse; type: organism-based; conditions: in vivo
[30] = tested on: Canis familiaris; assay: Toxicity in dog at 10 to 75 mg/kg/day administered for 5 days; type: organism-based, Canis lupus familiaris; conditions: in vivo, 120 h
[31] = Elimination half life in human at 2 mg; type: ADME, organism-based; conditions: in vivo, read-out: beta t1/2 (converted)
Summary of the method: (§5)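 Mean elimination half-life determined in human dose groups receiving 2 mg and 5 mg.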

[32] = Elimination half life in human at 5 mg; type: ADME, organism-based; conditions: in vivo, read-out: beta t1/2 (converted); summary of the method: as §5
[33] = species on record: Homo sapiens; assay: Toxicity in human assessed as insomnia; type: organism-based; conditions: in vivo
[34] = target: Voltage-gated L-type calcium channel (Rattus norvegicus, UniProt P22002+Q02485+P27732); assay: Binding affinity to rat L-type calcium channel at 1 uM

Chain of Histamine H3 receptor (Q9Y5N1 whole entry): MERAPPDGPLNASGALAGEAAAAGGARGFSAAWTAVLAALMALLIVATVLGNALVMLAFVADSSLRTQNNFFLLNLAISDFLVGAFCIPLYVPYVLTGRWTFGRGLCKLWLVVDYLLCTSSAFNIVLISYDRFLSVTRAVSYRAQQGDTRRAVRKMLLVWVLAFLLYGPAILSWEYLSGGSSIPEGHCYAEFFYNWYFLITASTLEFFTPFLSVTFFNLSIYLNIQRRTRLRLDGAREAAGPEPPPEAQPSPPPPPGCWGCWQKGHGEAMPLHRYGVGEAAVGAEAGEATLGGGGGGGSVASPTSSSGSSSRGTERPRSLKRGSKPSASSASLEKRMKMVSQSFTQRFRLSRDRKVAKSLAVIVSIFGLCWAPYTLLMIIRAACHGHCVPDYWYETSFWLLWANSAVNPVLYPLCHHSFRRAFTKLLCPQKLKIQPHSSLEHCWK
Chain of Voltage-gated inwardly rectifying potassium channel KCNH2 (Q12809 whole entry): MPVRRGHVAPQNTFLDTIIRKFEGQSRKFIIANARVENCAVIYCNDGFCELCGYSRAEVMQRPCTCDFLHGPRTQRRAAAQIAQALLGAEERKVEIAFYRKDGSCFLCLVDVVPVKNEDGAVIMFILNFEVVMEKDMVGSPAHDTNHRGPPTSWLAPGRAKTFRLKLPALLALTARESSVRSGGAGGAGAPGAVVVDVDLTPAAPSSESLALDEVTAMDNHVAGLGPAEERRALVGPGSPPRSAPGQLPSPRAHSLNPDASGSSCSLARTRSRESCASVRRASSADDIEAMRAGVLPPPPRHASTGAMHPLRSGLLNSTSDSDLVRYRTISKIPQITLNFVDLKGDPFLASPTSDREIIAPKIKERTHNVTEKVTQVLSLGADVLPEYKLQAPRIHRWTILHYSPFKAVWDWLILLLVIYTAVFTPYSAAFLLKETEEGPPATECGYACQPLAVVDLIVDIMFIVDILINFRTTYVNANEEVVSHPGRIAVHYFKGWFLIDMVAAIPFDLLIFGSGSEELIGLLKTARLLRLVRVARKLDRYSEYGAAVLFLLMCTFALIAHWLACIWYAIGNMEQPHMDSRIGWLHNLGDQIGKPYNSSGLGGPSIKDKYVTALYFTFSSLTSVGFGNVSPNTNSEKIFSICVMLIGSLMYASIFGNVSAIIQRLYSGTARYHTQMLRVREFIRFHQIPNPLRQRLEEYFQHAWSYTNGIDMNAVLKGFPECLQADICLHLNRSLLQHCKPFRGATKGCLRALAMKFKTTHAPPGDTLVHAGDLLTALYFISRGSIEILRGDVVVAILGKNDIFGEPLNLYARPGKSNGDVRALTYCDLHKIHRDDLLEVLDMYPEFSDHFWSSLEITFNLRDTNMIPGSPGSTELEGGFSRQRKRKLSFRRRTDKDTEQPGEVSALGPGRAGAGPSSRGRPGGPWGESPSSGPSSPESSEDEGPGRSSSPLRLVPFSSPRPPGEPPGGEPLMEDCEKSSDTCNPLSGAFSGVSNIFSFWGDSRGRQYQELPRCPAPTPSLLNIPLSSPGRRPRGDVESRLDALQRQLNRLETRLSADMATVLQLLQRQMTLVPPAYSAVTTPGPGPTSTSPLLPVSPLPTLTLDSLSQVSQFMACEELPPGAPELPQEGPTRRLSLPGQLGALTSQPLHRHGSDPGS
Chain of Cytochrome P450 2D6 (P10635 whole entry): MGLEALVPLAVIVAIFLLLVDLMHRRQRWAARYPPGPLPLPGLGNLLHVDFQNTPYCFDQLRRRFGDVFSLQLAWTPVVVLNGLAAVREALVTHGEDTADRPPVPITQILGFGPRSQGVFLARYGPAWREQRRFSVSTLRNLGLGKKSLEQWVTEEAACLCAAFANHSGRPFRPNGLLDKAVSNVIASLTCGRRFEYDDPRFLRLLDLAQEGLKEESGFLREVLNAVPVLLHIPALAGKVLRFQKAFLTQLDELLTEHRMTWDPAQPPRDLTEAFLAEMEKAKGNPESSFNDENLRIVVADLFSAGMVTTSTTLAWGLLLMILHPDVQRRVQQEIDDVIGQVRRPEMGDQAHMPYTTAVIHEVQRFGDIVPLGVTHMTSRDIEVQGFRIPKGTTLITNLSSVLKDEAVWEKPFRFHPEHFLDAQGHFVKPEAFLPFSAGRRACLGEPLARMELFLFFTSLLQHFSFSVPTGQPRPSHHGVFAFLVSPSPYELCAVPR
Chain of Cytochrome P450 2C9 (P11712 whole entry): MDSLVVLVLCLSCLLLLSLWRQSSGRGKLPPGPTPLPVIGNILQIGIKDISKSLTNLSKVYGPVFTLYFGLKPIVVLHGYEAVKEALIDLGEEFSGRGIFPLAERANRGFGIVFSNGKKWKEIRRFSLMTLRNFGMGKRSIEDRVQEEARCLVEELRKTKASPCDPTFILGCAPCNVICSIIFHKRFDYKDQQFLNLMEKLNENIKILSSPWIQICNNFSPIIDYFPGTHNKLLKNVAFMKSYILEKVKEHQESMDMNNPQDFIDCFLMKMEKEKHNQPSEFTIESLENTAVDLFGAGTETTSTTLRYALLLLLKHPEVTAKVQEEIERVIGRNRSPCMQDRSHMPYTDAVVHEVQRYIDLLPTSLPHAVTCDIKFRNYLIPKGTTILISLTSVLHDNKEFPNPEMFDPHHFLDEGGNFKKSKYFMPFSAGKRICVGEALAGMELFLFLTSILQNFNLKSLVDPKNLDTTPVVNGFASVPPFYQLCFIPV
Chain of Cytochrome P450 2C19 (P33261 whole entry): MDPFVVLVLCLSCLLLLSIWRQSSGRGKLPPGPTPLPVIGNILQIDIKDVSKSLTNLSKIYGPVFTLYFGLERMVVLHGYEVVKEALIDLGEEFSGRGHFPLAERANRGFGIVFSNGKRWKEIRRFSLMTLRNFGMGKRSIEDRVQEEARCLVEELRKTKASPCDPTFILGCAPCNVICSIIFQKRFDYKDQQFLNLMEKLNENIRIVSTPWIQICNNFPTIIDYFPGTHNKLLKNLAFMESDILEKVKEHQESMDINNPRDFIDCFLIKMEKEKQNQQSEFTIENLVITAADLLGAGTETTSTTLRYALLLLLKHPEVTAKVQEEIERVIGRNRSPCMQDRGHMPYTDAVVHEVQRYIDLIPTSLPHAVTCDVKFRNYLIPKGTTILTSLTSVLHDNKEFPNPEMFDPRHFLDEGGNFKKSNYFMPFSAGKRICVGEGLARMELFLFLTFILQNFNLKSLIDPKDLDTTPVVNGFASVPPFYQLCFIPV
Chain of Cytochrome P450 3A4 (P08684 whole entry): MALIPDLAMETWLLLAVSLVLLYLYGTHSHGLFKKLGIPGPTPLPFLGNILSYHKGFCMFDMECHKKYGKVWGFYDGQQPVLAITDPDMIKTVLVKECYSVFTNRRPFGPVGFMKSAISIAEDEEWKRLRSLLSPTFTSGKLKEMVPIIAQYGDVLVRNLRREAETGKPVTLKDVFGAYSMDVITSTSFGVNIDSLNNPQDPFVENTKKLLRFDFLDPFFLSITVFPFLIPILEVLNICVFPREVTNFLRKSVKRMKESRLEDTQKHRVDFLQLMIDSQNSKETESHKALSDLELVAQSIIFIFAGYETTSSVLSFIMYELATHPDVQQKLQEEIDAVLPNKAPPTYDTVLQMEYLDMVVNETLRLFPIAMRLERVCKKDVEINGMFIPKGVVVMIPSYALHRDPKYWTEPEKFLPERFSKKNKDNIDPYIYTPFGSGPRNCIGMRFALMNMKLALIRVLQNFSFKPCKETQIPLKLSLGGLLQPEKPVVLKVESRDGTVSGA

Ki [1]: 0.0015 µM
remaining at 0.25 h, 1 µM [2]: 50%
remaining at 0.25 h, 1 µM [3]: 84.8%
clearance [4]: 44.2 mL/min/kg
Vd [5]: 29.2 L/kg
half-life [6]: 7.6 h
bioavailability [7]: 17%
concentration at 1 h [8]: 1.82 µM
Structure (SMILES): CC(C)N1CCN(C(=O)c2ccc(CN3CCC(F)CC3)cc2)CC1
Occ [9]: 92%

Ki [1]: 0.0025 µM
remaining at 0.25 h, 1 µM [3]: 65%
Papp A→B at 1 h, 10 µM [11]: 22.4 ×10⁻⁶ cm/s
Papp B→A at 10 µM [12]: 20.9 ×10⁻⁶ cm/s
clearance [4]: 12.8 mL/min/kg
Vd [5]: 3.6 L/kg
half-life [6]: 3.2 h
bioavailability [7]: 62%
concentration at 1 h [8]: 5.37 µM
fraction unbound [13]: 0.876
IC50 [14]: > 40 µM
IC50 [15]: > 40 µM
IC50 [16]: > 40 µM
IC50 [17]: > 40 µM
IC50 [18]: > 40 µM
half-life [31]: 49.1 h
half-life [32]: 56.1 h
Activity [34]: Not Active
Structure (SMILES): CC(C)N1CCN(C(=O)c2ccc(CN3CCOCC3)cc2)CC1.O=C(O)/C=C\C(=O)O
IC50 [10]: > 10 µM
Occ [9]: 86%
Time [19]: 1 h
Activity [20]: Active
Activity [21]: Non-toxic
Activity [22]: Non-toxic
Activity [23]: Toxic
Activity [24]: Toxic
Activity [25]: Toxic
Activity [26]: Toxic
NOAEL at 672 h [27]: 25 mg/kg/day
Activity [28]: Toxic
Activity [29]: Non-toxic
Activity [30]: Non-toxic
Activity [33]: Toxic

Ki [1]: 0.0013 µM
remaining at 0.25 h, 1 µM [2]: 49.6%
remaining at 0.25 h, 1 µM [3]: 85.4%
Papp A→B at 1 h, 10 µM [11]: 71.2 ×10⁻⁶ cm/s
Papp B→A at 10 µM [12]: 22.4 ×10⁻⁶ cm/s
clearance [4]: 34.9 mL/min/kg
Vd [5]: 6.4 L/kg
half-life [6]: 2.1 h
bioavailability [7]: 85%
concentration at 1 h [8]: 8.1 µM
Activity [34]: Not Active
Structure (SMILES): O=C(c1ccc(CN2CCOCC2)cc1)N1CCN(C2CCC2)CC1
IC50 [10]: > 10 µM
Occ [9]: 96%

Source: ChEMBL document CHEMBL3576859, “Novel benzamide-based histamine h3 receptor antagonists: the identification of two candidates for clinical development” (ACS Med Chem Lett, 2015)
